The source made the active and inactive calls. The calls are words filed in the database; no cut-off is given here.
What was measured:
[1] = Tmax in ICR mouse at 10 mg/kg, po; type: ADME, organism-based; set-up: dose 10 mg/kg, route oral; conditions: in vivo
[2] = Drug level in ICR mouse brain at 10 mg/kg, po after 1 hr by HPLC/MS/MS analysis; type: ADME, organism-based; set-up: dose 10 mg/kg, route oral; conditions: read-out: Drug uptake
[3] = Plasma concentration in ICR mouse at 10 mg/kg, po after 4 hrs by HPLC/MS/MS analysis; type: ADME, organism-based; set-up: dose 10 mg/kg, route oral
[4] = system: Rattus norvegicus; assay: Antiinflammatory activity in Wistar albino rat assessed as inhibition of carrageenan-induced paw edema at 33.6 mg/kg, ig administered 1 hr before carrageenan challenge measured after 1 to 24 hrs post carrageenan challenge by plethysmometer; type: functional, organism-based
Procedure, shortened: (§1)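 Male Wistar albino rats, 140–160 g, eight per group, dosed i.g. as a suspension in 0.5% CMC; controls get 0.5% CMC only. 1 h later, 0.1 ml of 0.1% carrageenan in 0.9% NaCl is injected into the sub-plantar region of the right hind paw. Paw volume is read by plethysmometer hourly to 6 h and at 24 h. Inhibition (%) = (Vc − Vt)/Vc × 100 on mean volume increase; mean ± SEM.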

[5] = Drug level in ICR mouse brain at 5 mg/kg, iv after 0.083 hrs by HPLC/MS/MS analysis; type: ADME, organism-based; set-up: dose 5 mg/kg, route intravenous; conditions: read-out: Drug uptake
[6] = Plasma concentration in ICR mouse at 10 mg/kg, po after 8 hrs by HPLC/MS/MS analysis; type: ADME, organism-based; set-up: dose 10 mg/kg, route oral
[7] = Plasma concentration in ICR mouse at 10 mg/kg, po after 6 hrs by HPLC/MS/MS analysis; type: ADME, organism-based; set-up: dose 10 mg/kg, route oral
[8] = system: Nucleic Acid; assay: Ratio of drug level in brain to plasma in ICR mouse at 5 mg/kg, iv after 0.5 hrs by HPLC/MS/MS analysis; type: ADME, organism-based; set-up: dose 5 mg/kg, route intravenous
[9] = Plasma concentration in ICR mouse at 10 mg/kg, po after 1 hr by HPLC/MS/MS analysis; type: ADME, organism-based; set-up: dose 10 mg/kg, route oral
[10] = Drug level in ICR mouse brain at 10 mg/kg, po after 0.5 hrs by HPLC/MS/MS analysis; type: ADME, organism-based; set-up: dose 10 mg/kg, route oral; conditions: read-out: Drug uptake
[11] = Drug level in ICR mouse brain at 10 mg/kg, po after 2 hrs by HPLC/MS/MS analysis; type: ADME, organism-based; set-up: dose 10 mg/kg, route oral; conditions: read-out: Drug uptake
[12] = Plasma concentration in ICR mouse at 5 mg/kg, iv after 8 hrs by HPLC/MS/MS analysis; type: ADME, organism-based; set-up: dose 5 mg/kg, route intravenous
[13] = Tmax in ICR mouse at 5 mg/kg, iv; type: ADME, organism-based; set-up: dose 5 mg/kg, route intravenous; conditions: in vivo
[14] = Drug level in ICR mouse brain at 5 mg/kg, iv after 1 hr by HPLC/MS/MS analysis; type: ADME, organism-based; set-up: dose 5 mg/kg, route intravenous; conditions: read-out: Drug uptake
[15] = AUC (0 to infinity) in ICR mouse at 5 mg/kg, iv; type: ADME, organism-based; set-up: time infinity, dose 5 mg/kg, route intravenous; conditions: plasma
Procedure, shortened: (§2)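 ICR mice given drug intravenously at 5 mg/kg or orally at 10 mg/kg. Parameters are taken from the plasma concentration–time profile: AUC(0–t), AUC(0–∞), MRT, Cmax and bioavailability.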

[16] = Drug level in ICR mouse brain at 10 mg/kg, po after 0.25 hrs by HPLC/MS/MS analysis; type: ADME, organism-based; set-up: dose 10 mg/kg, route oral; conditions: read-out: Drug uptake
[17] = system: Nucleic Acid; assay: Ratio of drug level in brain to plasma in ICR mouse at 10 mg/kg, po after 1 hr by HPLC/MS/MS analysis; type: ADME, organism-based; set-up: dose 10 mg/kg, route oral
[18] = system: Nucleic Acid; assay: Ratio of drug level in brain to plasma in ICR mouse at 5 mg/kg, iv after 2 hrs by HPLC/MS/MS analysis; type: ADME, organism-based; set-up: dose 5 mg/kg, route intravenous
[19] = Plasma concentration in ICR mouse at 10 mg/kg, po after 0.5 hrs by HPLC/MS/MS analysis; type: ADME, organism-based; set-up: dose 10 mg/kg, route oral
[20] = Mean residence time (0 to infinity) in ICR mouse at 5 mg/kg, iv; type: ADME, organism-based; set-up: dose 5 mg/kg, route intravenous; conditions: in vivo; procedure, shortened: as §2
[21] = Plasma concentration in ICR mouse at 5 mg/kg, iv after 0.25 hrs by HPLC/MS/MS analysis; type: ADME, organism-based; set-up: dose 5 mg/kg, route intravenous
[22] = system: Nucleic Acid; assay: Ratio of drug level in brain to plasma in ICR mouse at 10 mg/kg, po after 0.5 hrs by HPLC/MS/MS analysis; type: ADME, organism-based; set-up: dose 10 mg/kg, route oral
[23] = AUC (0 to t) in ICR mouse at 5 mg/kg, iv; type: ADME, organism-based; set-up: dose 5 mg/kg, route intravenous; conditions: plasma; procedure, shortened: as §2
[24] = Drug level in ICR mouse brain at 10 mg/kg, po after 4 hrs by HPLC/MS/MS analysis; type: ADME, organism-based; set-up: dose 10 mg/kg, route oral; conditions: read-out: Drug uptake
[25] = Drug level in ICR mouse brain at 5 mg/kg, iv after 0.25 hrs by HPLC/MS/MS analysis; type: ADME, organism-based; set-up: dose 5 mg/kg, route intravenous; conditions: read-out: Drug uptake
[26] = Plasma concentration in ICR mouse at 5 mg/kg, iv after 6 hrs by HPLC/MS/MS analysis; type: ADME, organism-based; set-up: dose 5 mg/kg, route intravenous
[27] = Oral bioavailability ICR mouse at 10 mg/kg; type: ADME, organism-based; conditions: in vivo; procedure, shortened: as §2
[28] = Cmax in ICR mouse at 10 mg/kg, po; type: ADME, organism-based; set-up: dose 10 mg/kg, route oral; conditions: in vivo; procedure, shortened: as §2
[29] = Plasma concentration in ICR mouse at 10 mg/kg, po after 2 hrs by HPLC/MS/MS analysis; type: ADME, organism-based; set-up: dose 10 mg/kg, route oral
[30] = system: Nucleic Acid; assay: Ratio of drug level in brain to plasma in ICR mouse at 5 mg/kg, iv after 0.25 hrs by HPLC/MS/MS analysis; type: ADME, organism-based; set-up: dose 5 mg/kg, route intravenous
[31] = Plasma concentration in ICR mouse at 10 mg/kg, po after 0.083 hrs by HPLC/MS/MS analysis; type: ADME, organism-based; set-up: dose 10 mg/kg, route oral
[32] = Drug level in ICR mouse brain at 5 mg/kg, iv after 2 hrs by HPLC/MS/MS analysis; type: ADME, organism-based; set-up: dose 5 mg/kg, route intravenous; conditions: read-out: Drug uptake
[33] = Mean residence time (0 to infinity) in ICR mouse at 10 mg/kg, po; type: ADME, organism-based; set-up: dose 10 mg/kg, route oral; conditions: in vivo; procedure, shortened: as §2
[34] = system: Nucleic Acid; assay: Ratio of drug level in brain to plasma in ICR mouse at 5 mg/kg, iv after 0.083 hrs by HPLC/MS/MS analysis; type: ADME, organism-based; set-up: dose 5 mg/kg, route intravenous
[35] = Plasma concentration in ICR mouse at 10 mg/kg, po after 0.25 hrs by HPLC/MS/MS analysis; type: ADME, organism-based; set-up: dose 10 mg/kg, route oral
[36] = system: Rattus norvegicus; assay: Antiinflammatory activity in Wistar albino rat assessed as inhibition of carrageenan-induced paw edema at 30 mg/kg intragastrically administered 1 hr before carrageenan challenge measured after 1 to 24 hrs post carrageenan challenge by plethysmometer; type: functional, organism-based; procedure, shortened: as §1
[37] = Plasma concentration in ICR mouse at 5 mg/kg, iv after 0.5 hrs by HPLC/MS/MS analysis; type: ADME, organism-based; set-up: dose 5 mg/kg, route intravenous
[38] = Plasma concentration in ICR mouse at 5 mg/kg, iv after 2 hrs by HPLC/MS/MS analysis; type: ADME, organism-based; set-up: dose 5 mg/kg, route intravenous
[39] = Plasma concentration in ICR mouse at 5 mg/kg, iv after 1 hr by HPLC/MS/MS analysis; type: ADME, organism-based; set-up: dose 5 mg/kg, route intravenous
[40] = Drug level in ICR mouse brain at 10 mg/kg, po after 0.083 hrs by HPLC/MS/MS analysis; type: ADME, organism-based; set-up: dose 10 mg/kg, route oral; conditions: read-out: Drug uptake
[41] = Plasma concentration in ICR mouse at 5 mg/kg, iv after 0.083 hrs by HPLC/MS/MS analysis; type: ADME, organism-based; set-up: dose 5 mg/kg, route intravenous
[42] = AUC (0 to t) in ICR mouse at 10 mg/kg, po; type: ADME, organism-based; set-up: dose 10 mg/kg, route oral; conditions: plasma; procedure, shortened: as §2
[43] = system: Nucleic Acid; assay: Ratio of drug level in brain to plasma in ICR mouse at 10 mg/kg, po after 0.25 hrs by HPLC/MS/MS analysis; type: ADME, organism-based; set-up: dose 10 mg/kg, route oral
[44] = AUC (0 to infinity) in ICR mouse at 10 mg/kg, po; type: ADME, organism-based; set-up: time infinity, dose 10 mg/kg, route oral; conditions: plasma; procedure, shortened: as §2
[45] = Cmax in ICR mouse at 5 mg/kg, iv; type: ADME, organism-based; set-up: dose 5 mg/kg, route intravenous; conditions: in vivo; procedure, shortened: as §2

With `CC(C)Cc1ccc([C@H](C)C(=O)O)cc1` [DEXIBUPROFEN] the Tmax [1] was 4.8 min, the concentration at 1 h [2] was 721 ng/g and the concentration at 4 h [3] was 5260 ng/mL. For the same compound, the inhibition [4] was “Active”, the concentration at 0.083 h [5] was 1260 ng/g and the concentration at 8 h [6] was 336 ng/mL. The concentration at 6 h [7] was 1070 ng/mL, the BPR [8] was 0.032 mL/g and the concentration at 1 h [9] was 24000 ng/mL. The concentration at 0.5 h [10] was 1130 ng/g, the concentration at 2 h [11] was 340 ng/g and the concentration at 8 h [12] was 354 ng/mL. The Tmax [13] was 4.8 min, the concentration at 1 h [14] was 251 ng/g and the AUC(0-inf) [15] was 34500 ng·h/mL. For the same compound, the concentration at 0.25 h [16] was 999 ng/g, the BPR [17] was 0.031 mL/g and the BPR [18] was 0.031 mL/g. For the same compound, the concentration at 0.5 h [19] was 34400 ng/mL, the MRT inf [20] was 1.28 h and the concentration at 0.25 h [21] was 19400 ng/mL. For the same compound, the BPR [22] was 0.033 mL/g, the AUC(0-t) [23] was 33900 ng·h/mL and the concentration at 4 h [24] was 127 ng/g. For the same compound, the concentration at 0.25 h [25] was 598 ng/g, the concentration at 6 h [26] was 334 ng/mL and the bioavailability [27] was 118%. The Cmax [28] was 52.1 µg/mL, the concentration at 2 h [29] was 15800 ng/mL and the BPR [30] was 0.032 mL/g. For the same compound, the concentration at 0.083 h [31] was 52.1 µg/mL, the concentration at 2 h [32] was 123 ng/g and the MRT inf [33] was 1.68 h. The BPR [34] was 0.037 mL/g, the concentration at 0.25 h [35] was 33600 ng/mL and the inhibition [36] was “Active”. For the same compound, the concentration at 0.5 h [37] was 19800 ng/mL, the concentration at 2 h [38] was 3930 ng/mL and the concentration at 1 h [39] was 9960 ng/mL. It also gave a concentration at 0.083 h [40] of 1340 ng/g, a concentration at 0.083 h [41] of 34600 ng/mL and an AUC(0-t) [42] of 81100 ng·h/mL. For the same compound, the BPR [43] was 0.029 mL/g, the AUC(0-inf) [44] was 81600 ng·h/mL and the Cmax [45] was 34600 ng/mL.
